Viability data for 29 compounds are collected here from PubChem BioAssay AID623961 (The Scripps Research Institute Molecular Screening Center, 2012).

The structures appear in SMILES notation. “And” between values parts separate entries of the source, which are not always exact repeats. Identical values can stand only once. The source made the active and inactive calls.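 Rule for the calls: active = mean cell viability below 80%; inactive = the rest.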

For the experiment, the system named is Huh-7.5 Rluc-replicon viability, CellTiter-Glo ATP, 72 h. Nature of the experiment: Huh-7.5 replicon viability loss – cell-based, luminescence, cytotoxicity control for HCV NS3 helicase inhibitor project, late-stage follow-up (AID 623961). The settings on record: at 10 µM; stronger effect = lower value. Summed up: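 Assay system: Huh-7.5 cells with HCV RLuc replicon. Times: cell attachment 4-5 h, compound exposure 72 h at 37 °C, 5% CO2. Signal: ATP luminescence after 30 min lysis at 23 °C. Buffer or medium: growth medium, replaced before viability reagent. Compound: 10 µM single concentration, 0.5% DMSO.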
(Replicon systems follow genome replication, usually without infectious particles.)
A word on the viability: it is a read-out of living cells in per cent, often relative to untreated cells. `Cc1ccc2nc(-c3ccc4nc(-c5ccc(N(C)C(=O)c6ccc7ccccc7c6)cc5)sc4c3)sc2c1S(=O)(=O)O`: the viability is 101% (inactive).

Consider `Cc1ccc2nc(-c3ccc4nc(-c5ccc(NC(=O)c6ccc(Br)cc6)cc5)sc4c3)sc2c1S(=O)(=O)O`, for which the viability is 113% (inactive).

For the compound `Cc1ccc(NC(=O)Nc2ccc(-c3nc4ccc(-c5nc6ccc(C)c(S(=O)(=O)O)c6s5)cc4s3)cc2)cc1`, the viability was 93% (inactive).

With `Cc1ccc2nc(-c3ccc(NC(=O)c4ccc(NC(=O)c5ccc(NC(=O)OCC6c7ccccc7-c7ccccc76)cc5)cc4)cc3)sc2c1S(=O)(=O)O`, the viability was 113% (inactive).

For `Cc1ccc2nc(-c3ccc4nc(-c5ccc(NC(=O)Nc6ccc(C(F)(F)F)cc6)cc5)sc4c3)sc2c1S(=O)(=O)O`, the viability was 99% (inactive).

`O=C(Nc1ccc(-c2nc3ccccc3[nH]2)cc1)c1ccc2ncsc2c1`: the viability is 96% (inactive).

As to `Cc1ccc2nc(-c3ccc4nc(-c5ccc(NC(=O)c6ccccc6C(F)(F)F)cc5)sc4c3)sc2c1S(=O)(=O)O`, the viability is 112% (inactive).

`Cc1ccc2nc(-c3ccc4nc(-c5ccc(NC(=O)c6cccc(Cl)c6)cc5)sc4c3)sc2c1S(=O)(=O)O`: the viability is 112% (inactive).

Take `Cc1cc(C(O)(c2ccc(Nc3ccccc3)cc2)c2ccc(Nc3ccc(S(=O)(=O)O)cc3)cc2)ccc1N` (centres undefined): the viability is 73%.

Turning to `Cc1ccc2nc(-c3ccc4nc(-c5ccc(NC(=O)c6cc(F)cc(C(F)(F)F)c6)cc5)sc4c3)sc2c1S(=O)(=O)O`, the viability is 113% (inactive).

Take `Cc1ccc2nc(-c3ccc4nc(-c5ccc(NC(=O)c6ccc(N(C)C)cc6)cc5)sc4c3)sc2c1S(=O)(=O)O`: the viability is 94% (inactive).

As for `Cc1ccc2nc(-c3ccc4nc(-c5ccc(NC(=O)c6ccc7nc(-c8ccc(N)cc8)sc7c6)cc5)sc4c3)sc2c1S(=O)(=O)O`, the viability is 85% (inactive).

As for `Cc1ccc2nc(-c3ccc4nc(-c5ccc(NC(=O)c6c(F)cccc6C(F)(F)F)cc5)sc4c3)sc2c1S(=O)(=O)O`, the viability was 122% (inactive).

Regarding `CCN(CC)c1ccc(-c2nc3ccc(-c4nc5ccc(C)c(S(=O)(=O)O)c5s4)cc3s2)cc1`, the viability was 96% (inactive).

`Cc1ccc2nc(-c3ccc(NC(=S)Nc4ccccc4Br)cc3)sc2c1`: the viability is 39%.

As to `Cc1ccc2nc(-c3ccc4nc(-c5ccc(NC(=O)c6cccnc6)cc5)sc4c3)sc2c1S(=O)(=O)O`, the viability is 113% (inactive).

Regarding `Cc1ccc2nc(-c3ccc4nc(-c5ccc6nc(-c7ccc8nc(-c9ccc(N)cc9)sc8c7)sc6c5)sc4c3)sc2c1S(=O)(=O)O`, the viability is 94% (inactive) and 83% (inactive).

For `COc1ccc(NC(=O)Nc2ccc(-c3nc4ccc(-c5nc6ccc(C)c(S(=O)(=O)O)c6s5)cc4s3)cc2)cc1`, the viability was 99% (inactive).

On to `Cc1cc2sc(-c3ccc(N)cc3)nc2cc1S(=O)(=O)O`, for which the viability was 88% (inactive).

For the compound `Cc1ccc2nc(-c3ccc(NC(=O)c4ccc(NS(=O)(=O)c5ccccc5)cc4)cc3)sc2c1S(=O)(=O)O`, the viability is 119% (inactive).

`Cc1ccc2nc(-c3ccc4nc(-c5ccc6nc(-c7ccc(N)cc7)sc6c5)sc4c3)sc2c1S(=O)(=O)O` (tested in a mixture with another compound): the viability was 98% (inactive).

Consider `CN1CCN(Cc2cc(CN3CCN(C)CC3)c(O)c(=O)c(CN3CCN(C)CC3)c2)CC1`, for which the viability is 69%.

Turning to `Cc1ccc2nc(-c3ccc4nc(-c5ccc(NC(=O)c6ccc(C(F)(F)F)cc6)cc5)sc4c3)sc2c1S(=O)(=O)O`, the viability was 90% (inactive).

For the compound `Cc1ccc2nc(-c3ccc(NC(=O)c4ccc(NC(=O)c5ccccc5)cc4)cc3)sc2c1S(=O)(=O)O`, the viability is 115% (inactive).

As to `NS(=O)(=O)c1ccc2nc(NC(=O)c3ccc4ncsc4c3)sc2c1`, the viability was 94% (inactive).

As for `CCOc1ccc2nc(NC(=O)c3ccc4ncsc4c3)sc2c1`, the viability was 3%.

As to `Cc1ccc2nc(-c3ccc4nc(-c5ccc6nc(-c7ccc(N)cc7)sc6c5)sc4c3)sc2c1S(=O)(=O)O`, the viability was 91% (inactive).

With `Cc1ccc2nc(-c3ccc4nc(-c5ccc(NC(=O)c6cc(C(F)(F)F)ccc6F)cc5)sc4c3)sc2c1S(=O)(=O)O`, the viability was 132% (inactive).

`Cc1ccc2nc(-c3ccc4nc(-c5ccc(NC(=O)c6ccc(N)cc6)cc5)sc4c3)sc2c1S(=O)(=O)O`: the viability is 93% (inactive).
